The values below come from the RNAGym collection of RNA variant scans (doi:10.1126/science.aae0568).

This sample holds only a part of the variants without activity.

B1: tRNA (parent)
chain: GUUCCGUUGGCGUAAUGGUAACGCGUCUCCCUCCUAAGGAGAAGACUGCGGGUUCGAGUCCCGUACGGAACG

The variants in the data set derive from B1. Description: yeast fitness relative to wild type (ratio to wild type); higher = fitter; tRNA-Arg(CCU), competitive growth, 37 C, YPD. A digest of the protocol:
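Start and end populations of a pooled competition were compared by 100-nucleotide paired-end sequencing of gene amplicons. The Saccharomyces cerevisiae strains carried tRNA-Arg(CCU) gene variants at the native genomic locus, synthesised with a 3% per-site mutation rate at 69 sites, and competed in YPD at 37°C for 24 hours in six parallel replicates. Darwinian fitness relative to wild type was based on the change in genotype frequencies. Genotypes required ≥ 100 starting reads, and estimates < 0.5 were set to 0.5.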
For the variant GUUCCGUUGGCGUAAUGGUAACGCGUCUCCCUCCUAAGGAGCCGACUGCGGGUUGGGGUCCCGUACGGAACG [A42C A43C C55G A57G], the yeast fitness was 0.641.

For the variant GUUCCGUUGGCGUAAUGGUAACGCGUCUCCCUCCUAAGGACAAGACUGCGGGUUCGAGUCCAGUACGGAACG [G41C C62A], the yeast fitness stood at 0.713.

Consider GUUCCGUUGGCGUAAUGGUAACGCGUCUCCCUCCUAAGGACAAGACUGCGGGUUCGAGUCCCGGACGGAACG [G41C U64G], for which the yeast fitness was 0.735.

Take GUUCCGUUGGCGUAAUGGUAACGCGUCUCCCUCCUAAGGACCAGACUGCGGGUUCGAGUCCCGUACGGAACG [G41C A42C]: the yeast fitness came out at 0.565.

GUUCCGUUGGCGUAAUGGUAACGCGUCUCCCUCCUAAGGACUAGACUGCGGGUUCGAGUCCCGUACGGAACG [G41C A42U]: the yeast fitness came out at 0.79.

As to GUUCCGUUGGCGUAAUGGUAACGCGUCUCCCUCCUAAGGACAAGACUGCGGGUUCGAGUUCCGGACAGAACG [G41C C60U U64G G67A], the yeast fitness is at most 0.5.

With GUUCCGUUGGCGUAAUGGUAACGCGUCUCCCUCCUAAGGAGCAGACUGGAGGUUCGAGUCCCGUACGGAACG [A42C C49G G50A], the yeast fitness stood at 0.507.

For GUUCCGUUGGCGUAAUGGUAACGCGUCUCCCUCCUAAGGAGCAGACUGCGGGUUCGCGUCACGUACGGAACG [A42C A57C C61A], the yeast fitness was at most 0.5.

Consider GUUCCGUUGGCGUAAUGGUAACGCGUCUCCCUCCUAAGGACCAGACUGUGGGUUCGAGUCCCGUACGGAACG [G41C A42C C49U], for which the yeast fitness is at most 0.5.

With GUUCCGUUGGCGUAAUGGUAACGCGUCUCCCUCCUAAGGACAUGACUGCGGGUUCGAGUCCCGCACGGAACG [G41C A43U U64C], the yeast fitness came to 0.959.

For the variant GUUCCGUUGGCGUAAUGGUAACGCGUCUCCCUCCUAAGGACAAGACUGCGGGUUCGAAUCACGUACGGAACG [G41C G58A C61A], the yeast fitness was at most 0.5.

As to GUUCCGUUGGCGUAAUGGUAACGCGUCUCCCUCCUAAGGACAAGACUCCGGGUUCGAGUCCCGUACGGCACG [G41C G48C A69C], the yeast fitness amounted to 0.606.

For the variant GUUCCGUUGGCGUAAUGGUAACGCGUCUCCCUCCUAAGGAGCAGACUGCGGGUUCGAGUUCCGUACGGAACG [A42C C60U], the yeast fitness is 0.749.

With GUUCCGUUGGCGUAAUGGUAACGCGUCUCCCUCCUAAGGAUAAGAAUGCGGGUUCGAGUCCCGUACGGAUCG [G41U C46A A70U], the yeast fitness is 0.632.

In the case of GUUCCGUUGGCGUAAUGGUAACGCGUCUCCCUCCUAAGGACAAGACUGAGGGUUCGAGUCCCGUACGGUACG [G41C C49A A69U], the yeast fitness was found to be 0.544.

For GUUCCGUUGGCGUAAUGGUAACGCGUCUCCCUCCUAAGGACAACACUGCGGGUUAGAGUCCCGUACGGAACG [G41C G44C C55A], the yeast fitness amounted to 0.563.

On to GUUCCGUUGGCGUAAUGGUAACGCGUCUCCCUCCUAAGGAGCAGACUGCGGGUUCGCGUCCCGUACGGAACG [A42C A57C], for which the yeast fitness came to 0.62.

On to GUUCCGUUGGCGUAAUGGUAACGCGUCUCCCUCCUAAGGAGCAGACUGCGGGUUCGUGUCCCGUACGGAACG [A42C A57U], for which the yeast fitness stood at 0.688.

Turning to GUUCCGUUGGCGUAAUGGUAACGCGUCUCCCUCCUAAGGAGCUGACUGCGGGUUCCAGUCCCGUAUGGAACG [A42C A43U G56C C66U], the yeast fitness was at most 0.5.

GUUCCGUUGGCGUAAUGGUAACGCGUCUCCCUCCUAAGGACAAGACUGCGCGUUCGAGUCCCGUACGGAACG [G41C G51C]: the yeast fitness was 0.52.

With GUUCCGUUGGCGUAAUGGUAACGCGUCUCCCUCCUAAGGACAAGACUGCGGGUUCGAGUCCCGUACGCAACG [G41C G68C], the yeast fitness was determined as 0.774.

Take GUUCCGUUGGCGUAAUGGUAACGCGUCUCCCUCCUAAGGACAAGACUGCGGGUUCGAGUCCCGUACGAAACG [G41C G68A]: the yeast fitness was 0.883.

For GUUCCGUUGGCGUAAUGGUAACGCGUCUCCCUCCUAAGGACAAGACUGCGGGUUUGAGUCCCGUACGGAACG [G41C C55U], the yeast fitness turned out to be 0.787.

Consider GUUCCGUUGGCGUAAUGGUAACGCGUCUCCCUCCUAAGGACAAGACUGCGGGUUAGAGUCCCGUACGGAACG [G41C C55A], for which the yeast fitness was 0.617.

Consider GUUCCGUUGGCGUAAUGGUAACGCGUCUCCCUCCUAAGGACAAGACUGCGGGUUCGAGUGCCGUACGGAACG [G41C C60G], for which the yeast fitness was determined as 0.695.

For the variant GUUCCGUUGGCGUAAUGGUAACGCGUCUCCCUCCUAAGGACAAGACUGCGGGUUAGAGUCCCGUACGGUACG [G41C C55A A69U], the yeast fitness was at most 0.5.

Take GUUCCGUUGGCGUAAUGGUAACGCGUCUCCCUCCUAAGGACAAGACUGCGGCUUCGAGUCCCGUACGGCACG [G41C G52C A69C]: the yeast fitness is at most 0.5.

GUUCCGUUGGCGUAAUGGUAACGCGUCUCCCUCCUAAGGACAGGACUGCGGGUACGAGUCCCGUAUGGAACG [G41C A43G U54A C66U]: the yeast fitness was at most 0.5.

In the case of GUUCCGUUGGCGUAAUGGUAACGCGUCUCCCUCCUAAGGAUAAGUCUGUGGGUUCGAGUCGCGUACGGAACG [G41U A45U C49U C61G], the yeast fitness was at most 0.5.

As to GUUCCGUUGGCGUAAUGGUAACGCGUCUCCCUCCUAAGGACAAGACUGCGGGUUCGAGACCCGUACGGAACG [G41C U59A], the yeast fitness worked out at 0.801.

As to GUUCCGUUGGCGUAAUGGUAACGCGUCUCCCUCCUAAGGACAAGACUGCGGGUUCGAGUCGCGUCCGGAACG [G41C C61G A65C], the yeast fitness is at most 0.5.

As for GUUCCGUUGGCGUAAUGGUAACGCGUCUCCCUCCUAAGGAGCAGCCUGCGGCUUCGAGUCCCGUACGGAACG [A42C A45C G52C], the yeast fitness is at most 0.5.

Regarding GUUCCGUUGGCGUAAUGGUAACGCGUCUCCCUCCUAAGGACAAGGCUGCGGGUUCGAGUCCCAUAGCGAACG [G41C A45G G63A C66G G67C], the yeast fitness is at most 0.5.

GUUCCGUUGGCGUAAUGGUAACGCGUCUCCCUCCUAAGGACAAGACUGCGGCUUCGAGUCCCGUACGGAACG [G41C G52C]: the yeast fitness turned out to be 0.527.

Regarding GUUCCGUUGGCGUAAUGGUAACGCGUCUCCCUCCUAAGGACAAGACUGCGGGUUCGUGUCCCAUACGGAACG [G41C A57U G63A], the yeast fitness came out at 0.567.

As to GUUCCGUUGGCGUAAUGGUAACGCGUCUCCCUCCUAAGGACAAGACUGCGGGUUCGAGUCCCGUACAGAACG [G41C G67A], the yeast fitness is 0.89.

As for GUUCCGUUGGCGUAAUGGUAACGCGUCUCCCUCCUAAGGAGCAGUUUGCGGGUUCGAGUCCCGUACGGAACG [A42C A45U C46U], the yeast fitness came out at 0.861.

On to GUUCCGUUGGCGUAAUGGUAACGCGUCUCCCUCCUAAGGACAAGACUGCGGGUUCAAGUCCCGUACGGAACG [G41C G56A], for which the yeast fitness is 0.825.
